According to ChEMBL document CHEMBL2176934 (J Med Chem, 2012):
Calls of active or inactive are those of the source. The rule behind the calls is not given here.

Legend:
[1] = Inhibition of Cytochrome P450; format: ADME
[2] = target: Voltage-gated inwardly rectifying potassium channel KCNH2 (Homo sapiens, UniProt Q12809); experiment: Inhibition of human ERG
[3] = target: T1, Lysophosphatidic acid receptor 3 (Homo sapiens) (UniProt Q9UBY5); experiment: Antagonist activity at human recombinant LPA3 expressed in chem-1 cells assessed as inhibition of LPA-induced intracellular calcium mobilization at 30 uM incubated for 30 mins prior to LPA-challenge measured over 100 secs by FLIPR assay; format: functional, cell-based
T1 sequence (whole entry): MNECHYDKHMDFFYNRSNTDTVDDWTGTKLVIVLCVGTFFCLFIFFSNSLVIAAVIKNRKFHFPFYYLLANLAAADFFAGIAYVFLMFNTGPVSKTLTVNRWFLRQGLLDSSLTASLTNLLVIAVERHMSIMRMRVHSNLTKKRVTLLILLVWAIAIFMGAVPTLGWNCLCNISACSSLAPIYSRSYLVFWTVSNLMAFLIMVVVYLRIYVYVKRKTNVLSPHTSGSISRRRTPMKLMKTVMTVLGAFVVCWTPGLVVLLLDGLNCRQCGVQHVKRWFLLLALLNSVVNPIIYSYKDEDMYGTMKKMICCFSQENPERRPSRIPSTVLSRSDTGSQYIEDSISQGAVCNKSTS
Method in brief: (§1)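 Calcium-optimized Chem-1 cells stably expressing human LPA1 or LPA3 (parental line with ionomycin as counterscreen), seeded 10,000/well the day before. Calcium-4 dye in HBSS/20 mM HEPES/2.5 mM probenecid loaded 30 min at 37 °C; compound added, 30 min at room temperature in the dark; LPA (18:1) 1 μM final. Peak fluorescence read over 100 s; IC50 from 10-concentration 4-parameter logistic fit, mean of at least three runs.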

[4] = Inhibition of LPA-induced proliferation of HLF incubated for 1 hr prior to LPA-challenge measured after 48 hrs by BrdU incorporation assay; details: Homo sapiens
[5] = target: T2, Lysophosphatidic acid receptor 1 (Homo sapiens, UniProt Q92633); experiment: Antagonist activity at human recombinant LPA1 expressed in chem-1 cells assessed as inhibition of LPA-induced intracellular calcium mobilization at 30 uM incubated for 30 mins prior to LPA-challenge measured over 100 secs by FLIPR assay; format: functional, cell-based; method in brief: as §1
T2 sequence (Q92633 whole entry): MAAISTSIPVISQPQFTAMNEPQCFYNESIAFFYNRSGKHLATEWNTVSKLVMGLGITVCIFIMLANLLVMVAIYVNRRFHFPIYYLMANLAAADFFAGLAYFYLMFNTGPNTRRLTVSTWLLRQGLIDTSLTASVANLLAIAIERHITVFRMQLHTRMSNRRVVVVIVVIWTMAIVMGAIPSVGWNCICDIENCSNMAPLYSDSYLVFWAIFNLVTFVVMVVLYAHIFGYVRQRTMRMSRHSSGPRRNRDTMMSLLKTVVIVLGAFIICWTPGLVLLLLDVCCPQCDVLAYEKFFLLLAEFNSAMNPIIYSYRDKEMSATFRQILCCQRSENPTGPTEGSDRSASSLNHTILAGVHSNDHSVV

[6] = target: T2, Lysophosphatidic acid receptor 1; experiment: Antagonist activity at human recombinant LPA1 expressed in chem-1 cells assessed as inhibition of LPA-induced intracellular calcium mobilization incubated for 30 mins prior to LPA-challenge measured over 100 secs by FLIPR assay; format: functional, cell-based; method in brief: as §1
[7] = target: T2, Lysophosphatidic acid receptor 1; experiment: Antagonist activity at LPA1 in human lung fibroblasts assessed as inhibition of LPA-induced contraction after 18 hrs by 3D collagen gel contraction assay; format: functional
Method in brief: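 NHLFs (healthy nonsmoking donors, passages 5–9) at 2.5 × 10⁵ cells/well, mixed 1:4 with collagen lattice; gels polymerized 2 h at 37 °C, then basal medium with 0.1% FBS, 0.1% fatty acid-free BSA and vehicle or antagonist added. Gels detached, LPA (18:1) 15 μM added; after 18 h, contraction quantified by gel disc weight.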

Voltage-gated inwardly rectifying potassium channel KCNH2, sequence (Q12809 whole entry): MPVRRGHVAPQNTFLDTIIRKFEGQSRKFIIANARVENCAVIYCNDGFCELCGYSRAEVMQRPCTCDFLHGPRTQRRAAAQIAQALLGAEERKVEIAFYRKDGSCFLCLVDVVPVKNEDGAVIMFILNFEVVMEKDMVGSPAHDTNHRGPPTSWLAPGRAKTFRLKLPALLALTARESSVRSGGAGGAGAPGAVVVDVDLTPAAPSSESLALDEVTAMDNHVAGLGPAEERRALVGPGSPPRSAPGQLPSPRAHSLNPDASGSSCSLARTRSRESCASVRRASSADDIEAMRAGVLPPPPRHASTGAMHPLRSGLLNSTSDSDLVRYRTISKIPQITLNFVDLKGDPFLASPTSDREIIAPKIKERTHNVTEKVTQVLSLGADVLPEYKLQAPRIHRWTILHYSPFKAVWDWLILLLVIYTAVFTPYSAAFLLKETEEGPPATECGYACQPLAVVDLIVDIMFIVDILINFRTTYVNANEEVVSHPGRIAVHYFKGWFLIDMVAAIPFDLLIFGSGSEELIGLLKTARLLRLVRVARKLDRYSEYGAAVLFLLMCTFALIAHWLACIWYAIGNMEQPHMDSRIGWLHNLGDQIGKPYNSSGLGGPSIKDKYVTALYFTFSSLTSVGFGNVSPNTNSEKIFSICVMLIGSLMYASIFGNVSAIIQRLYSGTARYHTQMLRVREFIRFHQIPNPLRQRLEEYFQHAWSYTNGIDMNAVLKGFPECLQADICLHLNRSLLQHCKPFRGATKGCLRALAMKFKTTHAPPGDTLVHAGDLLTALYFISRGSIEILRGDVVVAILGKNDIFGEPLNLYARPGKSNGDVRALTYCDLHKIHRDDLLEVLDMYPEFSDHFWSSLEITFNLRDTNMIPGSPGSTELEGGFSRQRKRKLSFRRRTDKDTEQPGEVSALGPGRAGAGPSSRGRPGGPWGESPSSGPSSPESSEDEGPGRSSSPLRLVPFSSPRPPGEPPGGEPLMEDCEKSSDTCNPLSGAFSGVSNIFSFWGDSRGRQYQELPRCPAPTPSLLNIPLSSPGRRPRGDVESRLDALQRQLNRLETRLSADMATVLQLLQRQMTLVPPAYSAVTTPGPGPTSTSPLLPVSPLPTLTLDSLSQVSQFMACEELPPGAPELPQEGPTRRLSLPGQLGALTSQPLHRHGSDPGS

Row | SMILES | inhibition (INH) [1] | inhibition (INH) [2] | inhibition [3] [%] | IC50 [4] [nM] | inhibition [5] [%] | IC50 [6] [nM] | inhibition [7]
1 | COc1ccc(-c2cnn(C)c2NC(=O)O[C@H](C)c2ccccc2)cc1 | Not Active | Not Active | – | – | – | – | –
2 | CC(C)[C@@H](C)OC(=O)Nc1c(-c2ccc(-c3ccc(C4(C(=O)O)CC4)cc3)cc2)cnn1C | Not Active | Not Active | 9 | 30 | – | – | –
3 | Cc1nnn(-c2ccc(-c3ccc(C4(C(=O)O)CC4)cc3)cc2)c1NC(=O)OC(C)(C)C | Not Active | Not Active | 0 | 1620 | – | – | –
4 | CCOC(=O)C1(c2ccc(-c3ccc(-c4cnn(C)c4NC(=O)O[C@H](C)c4ccccc4)cc3)cc2)CC1 | Not Active | Not Active | – | – | 65 | – | –
5 | C[C@@H](OC(=O)Nc1c(-c2ccc(-c3ccc(C4(C(=O)O)CC4)cc3)cc2)nnn1C)c1ccccc1 | Not Active | Not Active | – | 3 | – | – | –
6 | C[C@@H](OC(=O)Nc1c(-c2ccc(C3CCC(CC(=O)O)CC3)cc2)nnn1C)c1ccccc1 (mixture of isomers) | Not Active | Not Active | – | 7 | – | – | –
7 | C[C@@H](OC(=O)Nc1c(-c2ccc(-c3ccc(C4(C(=O)O)CC4)cc3)cc2)cnn1C)c1ccccc1 | Not Active | Not Active | – | 2.6 | – | 21 | –
8 | C[C@@H](OC(=O)Nc1c(-c2ccc(-c3ccc(C4(C(=O)O)CC4)cc3)cc2)cnn1C)c1ccccc1F | Not Active | Not Active | – | 4.5 | – | – | –
9 | C[C@@H](OC(=O)Nc1nnn(C)c1-c1ccc(-c2ccc(C3(C(=O)O)CC3)cc2)cc1)c1ccccc1 | Not Active | Not Active | 10 | – | 12 | – | –
10 | CC(OC(=O)Nc1c(-c2ccc(-c3ccc(C4(C(=O)O)CC4)cc3)cc2)cnn1C)c1ccc(F)cc1 (racemic) | Not Active | Not Active | – | 5 | – | – | –
11 | C[C@H](OC(=O)Nc1c(-c2ccc(-c3ccc(C4(C(=O)O)CC4)cc3)cc2)nnn1C)c1cccc(C(F)(F)F)c1 | Not Active | Not Active | – | – | – | – | –
12 | Cn1ncc(-c2ccc(-c3ccc(C4(C(=O)O)CC4)cc3)cc2)c1NC(=O)OC1COC1 | Not Active | Not Active | 0 | – | 0 | – | –
13 | C[C@@H](OC(=O)Nc1c(-c2ccc(-c3ccc(C4(C(=O)O)CC4)cc3)cc2F)nnn1C)c1ccccc1 | Not Active | Not Active | – | 2 | – | – | –
14 | Cc1nnn(-c2ccc(-c3ccc(C4(C(=O)O)CC4)cc3)cc2)c1NC(=O)O[C@H](C)C(C)C | Not Active | Not Active | 17 | 60 | – | – | –
15 | C[C@@H](OC(=O)Nc1c(-c2ccc(-c3ccc(C4(C(=O)NS(C)(=O)=O)CC4)cc3)cc2)nnn1C)c1cccc(C(F)(F)F)c1 | Not Active | Not Active | – | 331 | – | 24 | inactive
16 | Cc1nnn(-c2ccc(-c3ccc(C4(C(=O)O)CC4)cc3)cc2)c1NC(=O)O[C@H](C)c1cccc(C(F)(F)F)c1 | Not Active | Not Active | – | 1200 | – | – | –
17 | CCc1nnn(-c2ccc(-c3ccc(C4(C(=O)O)CC4)cc3)cc2)c1NC(=O)O[C@H](C)c1ccccc1 | Not Active | Not Active | 63 | 16 | – | 42 | –
18 | CC[C@@H](C)OC(=O)Nc1c(C)nnn1-c1ccc(-c2ccc(C3(C(=O)O)CC3)cc2)cc1 | Not Active | Not Active | 0 | 178 | – | – | –
19 | C[C@@H](OC(=O)Nc1c(-c2ccc(-c3ccc(CC(=O)O)cc3)cc2)nnn1C)c1ccccc1 | Not Active | Not Active | – | 60 | – | – | –

Row | SMILES | inhibition (INH) [1] | inhibition (INH) [2] | inhibition [3] [%] | IC50 [4] [nM] | inhibition [5] [%] | IC50 [6] [nM] | inhibition [7]
20 | Cc1nnn(-c2ccc(-c3ccc(CC(=O)O)cc3)cc2)c1NC(=O)O[C@H](C)c1ccccc1 | Not Active | Not Active | 3 | – | 41 | – | –
21 | Cc1nnn(-c2ccc(-c3ccc(C4(C(=O)O)CC4)cc3)cc2)c1NC(=O)O[C@H](C)c1ccccc1F | Not Active | Not Active | 42 | 21 | – | – | –
22 | C[C@@H](OC(=O)Nc1c(-c2ccc(-c3ccc(C4(C(=O)O)CC4)cc3)cc2)nnn1C)c1cccc(C(F)(F)F)c1 | Not Active | Not Active | – | 74 | – | 17 | –
23 | CC(C)[C@@H](C)OC(=O)Nc1c(-c2ccc(-c3ccc(C4(C(=O)O)CC4)cc3)cc2)nnn1C | Not Active | Not Active | 24 | 20 | – | – | –
24 | Cc1nnn(-c2ccc(-c3ccc(C4(C(=O)O)CC4)cc3)cc2)c1NC(=O)OC(C)C1CCC1 (racemic) | Not Active | Not Active | 26 | 189 | – | – | –
25 | C[C@@H](OC(=O)Nc1c(-c2ccc(-c3ccccc3)cc2)cnn1C)c1ccccc1 | Not Active | Not Active | – | – | – | – | –
26 | C[C@@H](OC(=O)Nc1c(-c2ccc(CC(=O)O)cc2)cnn1C)c1ccccc1 | Not Active | Not Active | – | – | – | – | –
27 | C[C@H](OC(=O)Nc1c(-c2ccccc2F)cnn1C)c1ccccc1Cl | Not Active | Not Active | – | – | – | – | –
28 | Cc1nnn(-c2ccc(-c3ccc(C4(c5nnn[nH]5)CC4)cc3)cc2)c1NC(=O)O[C@H](C)c1ccccc1 | Not Active | Not Active | 28 | 105 | – | 23 | –
29 | C[C@@H](OC(=O)Nc1nncn1-c1ccc(-c2ccc(C3(C(=O)O)CC3)cc2)cc1)c1ccccc1 | Not Active | Not Active | 17 | – | 11 | – | –
30 | C[C@@H](OC(=O)Nc1c(-c2ccccc2)cnn1C)c1ccccc1 | Not Active | Not Active | – | – | 65 | – | –
31 | CC[C@@H](C)OC(=O)Nc1c(-c2ccc(-c3ccc(C4(C(=O)O)CC4)cc3)cc2)cnn1C | Not Active | Not Active | 0 | 48 | – | – | –
32 | C[C@@H](OC(=O)Nc1c(-c2ccc(-c3ccc(C4(C(=O)NS(C)(=O)=O)CC4)cc3)cc2)nnn1C)c1ccccc1 | Not Active | Not Active | – | 4 | – | – | –
33 | C[C@@H](OC(=O)Nc1cnnn1-c1ccc(-c2ccc(C3(C(=O)O)CC3)cc2)cc1)c1ccccc1 | Not Active | Not Active | 23 | 40 | – | – | –
34 | Cc1nnn(-c2ccc(-c3ccc(C4(C(=O)NS(C)(=O)=O)CC4)cc3)cc2)c1NC(=O)O[C@H](C)c1ccccc1 | Not Active | Not Active | 7 | 60 | – | 32 | –
35 | C[C@@H](OC(=O)Nc1c(-c2ccc(-c3ccc(CC(=O)O)cc3)cc2)cnn1C)c1ccccc1 | Not Active | Not Active | – | 47 | – | – | –
36 | Cn1ncc(-c2ccc(-c3ccc(C4(C(=O)O)CC4)cc3)cc2)c1NC(=O)OC1CCC1 | Not Active | Not Active | 13.7 | 192 | – | – | –
37 | C[C@@H](OC(=O)Nc1c(-c2ccc(-c3ccc(C4(C(=O)O)CC4)cc3)cc2)cnn1C)c1cccc(C(F)(F)F)c1 | Not Active | Not Active | – | 37 | – | 41 | –
38 | Cc1nnn(-c2ccc(-c3ccc(C4(C(=O)O)CC4)cc3)cc2)c1NC(=O)O[C@H](C)c1ccccc1C(F)(F)F | Not Active | Not Active | 55 | 77 | – | – | –
